Tests used:
[1] = Cytotoxicity against human leukemia cells after 48 hrs; assay type: functional; conditions: Leukemia cell
In short: (§1)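 NCI 60-cell panel (subpanels include leukemia and prostate). […] Percent growth relative to untreated control; some repeats averaged over two experiments.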

NSCLC = experiment: Cytotoxicity against human NSCLC cells after 48 hrs; assay type: functional
In short: (§2)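 NCI 60-cell panel subpanel lines; compounds first screened at a single 10−5 M, then those passing threshold tested in five-concentration assay over 10−9 to 10−4 M (some to 10−3 M), 48 h exposure. Growth relative to untreated control measured as cell protein; GI50, TGI and LC50 derived; some values are means of two experiments.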

[2] = Cytotoxicity against human COLON cells after 48 hrs; assay type: functional; in short: as §2
[3] = Cytotoxicity against human CNS cancer cells after 48 hrs; assay type: functional; conditions: Cancer cell lines; in short: as §2
[4] = Cytotoxicity against human melanoma cells after 48 hrs; assay type: functional; conditions: Melanoma cell; for CC50: read-out: LC50 (the source's name); in short: as §2
[5] = Cytotoxicity against human ovarian cancer cells after 48 hrs; assay type: functional; conditions: Cancer cell lines; in short: as §2
[6] = Cytotoxicity against human renal cancer cells after 48 hrs; assay type: functional; conditions: Cancer cell lines; for CC50: read-out: LC50 (the source's name); in short: as §2
[7] = Cytotoxicity against human prostate cancer cells after 48 hrs; assay type: functional; conditions: Cancer cell lines; in short: as §1
[8] = Cytotoxicity against human breast cancer cells after 48 hrs; assay type: functional; conditions: Cancer cell lines; in short: as §2
[9] = Inhibition of bovine brain tubulin assembly after 20 mins; set-up: species or system Bos taurus
Bos taurus = species: Bos taurus; experiment: Displacement of [3H]colchicine from bovine brain tubulin at 5 uM after 10 mins

Compound	GI50 [1] [µM]	GI50 (NSCLC) [µM]	TGI (NSCLC) [µM]	GI50 [2] [µM]	LC50 (concentration giving 50% net cell kill) [2] [µM]	TGI [2] [µM]	GI50 [3] [µM]	GI50 [4] [µM]	TGI [4] [µM]	CC50 [4] [µM]	GI50 [5] [µM]	TGI [5] [µM]	GI50 [6] [µM]	TGI [6] [µM]	GI50 [7] [µM]	TGI [7] [µM]	GI50 [8] [µM]	TGI [8] [µM]	IC50 [9] [µM]	inhibition (Bos taurus) [%]	also measured
Cc1nn2c(/C=C3/C(=O)Nc4c3ccc3ccccc43)c(C)nc2s1	0.17	0.87	15.5	0.35	49	6.61	0.39	0.68	17	70.8	0.91	11.8	0.83	10.5	0.38	5.13	0.3	6.31	16	45	LC50 (concentration killing 50% of cells) [1]: 66.1 µM; TGI [1]: 3.31 µM; LC50 (NSCLC): 74.1 µM; LC50 [3]: 46.8 µM; LC50 (concentration killing 50% of starting cells) [5]: 56.2 µM; CC50 [6]: 56.2 µM; LC50 (concentration killing 50% of cells) [7]: 15.1 µM; LC50 [8]: 75.9 µM
COc1nc2sccn2c1/C=C1/C(=O)Nc2cc(Cl)ccc21	0.14	1.29	79.4	0.33	79.4	22.4	0.35	0.21	34.7	93.3	0.65	21.4	0.62	49	0.39	69.2	0.54	58.9	13	53	TGI [1]: 5.37 µM; LC50 [3]: 75.9 µM; TGI [3]: 16.2 µM; LC50 (concentration killing 50% of starting cells) [5]: 89.1 µM; CC50 [6]: 85.1 µM
COc1nc2sccn2c1/C=C1/C(=O)Nc2ccccc21	0.5	0.43	51.3	0.29	89.1	13.8	0.25	0.47	40.7	95.5	0.44	20.4	0.54	38.9	0.55	29.5	0.28	13.2	3.7	48	LC50 (concentration killing 50% of cells) [1]: 60.3 µM; TGI [1]: 21.4 µM; LC50 (NSCLC): 93.3 µM; LC50 [3]: 50.1 µM; TGI [3]: 7.94 µM; LC50 [8]: 91.2 µM
COc1ccc2c(c1)C(=Cc1c(OC)nc3sccn13)C(=O)N2C (mixture of isomers)	0.16	1.02	58.9	0.35	87.1	24	0.38	0.79	72.4	91.2	0.63	31.6	0.71	53.7	0.55		0.49	49	3.8	45	LC50 (concentration killing 50% of cells) [1]: 79.4 µM; TGI [3]: 18.6 µM
O=C1Nc2ccc(Cl)cc2C1=Cc1c(-c2ccccn2)nc2sccn12 (mixture of isomers)	0.28	1.78	18.2	0.52	33.9	10.5	0.71	0.68	11.8	51.3	1.62	17.4	1.15	10.5	1.26	19.1	0.45	7.76	> 20	13	LC50 (concentration killing 50% of cells) [1]: 69.2 µM; TGI [1]: 7.08 µM; LC50 (NSCLC): 58.9 µM; LC50 [3]: 66.1 µM; TGI [3]: 22.4 µM; LC50 (concentration killing 50% of starting cells) [5]: 50.1 µM; CC50 [6]: 43.6 µM; LC50 (concentration killing 50% of cells) [7]: 47.9 µM; LC50 [8]: 42.7 µM
COc1nc2sccn2c1C=C1C(=O)Nc2ccc(F)cc21 (mixture of isomers)	3.39	6.03	66.1	3.16		61.7	6.46	6.03	47.9		5.62	44.7	6.76	47.9	12	93.3	2.88	51.3			TGI [3]: 42.7 µM
O=C1Nc2cc(Cl)ccc2C1=Cc1c(-c2ccccn2)nc2sccn12 (mixture of isomers)	0.06	0.33	28.8	0.11	46.8	21.9	0.17	0.12	15.1	38.9	0.27	11.5	0.25	15.8	0.15	31.6	0.21	12.6	9.3	48	TGI [1]: 4.57 µM; LC50 (NSCLC): 49 µM; LC50 [3]: 38 µM; TGI [3]: 6.03 µM; LC50 (concentration killing 50% of starting cells) [5]: 36.3 µM; CC50 [6]: 42.7 µM; LC50 [8]: 46.8 µM

Reference: ChEMBL document CHEMBL2062525, “Substituted 3-(5-imidazo[2,1-b]thiazolylmethylene)-2-indolinones and analogues: synthesis, cytotoxic activity, and study of the mechanism of action” (J Med Chem, 2012)
